Measured values from the RNAGym collection of RNA variant scans (doi:10.1038/s41586-018-0170-7).

B1: tRNA (parent)
chain: GUUCCGUUGGCGUAAUGGUAACGCGUCUCCCUCCUAAGGAGAAGACUGCGGGUUCGAGUCCCGUACGGAACG

Variants of: B1
Assay: yeast fitness, log relative to wild type (ln ratio); higher = fitter; tRNA-Arg(CCU), competitive growth, 37 C, 1 M NaCl
Method in brief: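 Fitness is the natural log of each genotype's generations divided by the wild type's. Generations were derived as OD-scaled log2 output/input frequency from 125 bp paired-end Illumina counts, weighting replicates by inverse variance. Pools of the tRNA-Arg(CCU) variant library, on a HIS3 centromeric plasmid in BY4742 lacking the chromosomal gene, grew ~6.5 generations (~26.5 h) in SC-HIS 1M NaCl at 37 °C after 4 generations in SC-HIS at 30 °C.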

| Variant | yeast fitness (ln) |
| --- | --- |
| AUUCCAUUGGCGUAAUGGUAACGCGUUUCCCUCCUAAGGAGAAGACUGCGGGUUCGAGUCCCGUAUGGGGCG [G1A G6A C27U C66U A69G A70G] | -0.386 |
| AUUCCAUUGGCGUAAUGGUAACGCGUUUCCCUCCUAAGGAGAAGACUGCGGGUUCGAGUCCCGUAUGGGUCG [G1A G6A C27U C66U A69G A70U] | -0.324 |
| AUUCCAUUGGCGUAAUGGUAACGCGUUUCCCUCCUAAGGAGAAGAUUGCGGGUUCGAGUCCCGUAAGGAAUG [G1A G6A C27U C46U C66A C71U] | -0.11 |
| AUUCCAUUGGCGUAAUGGUAACGCGUUUCCCUCCUAAGGAGACGACUGCGGGUUCGAGUCCCGUAUGGAAUG [G1A G6A C27U A43C C66U C71U] | -0.505 |
| AUUCCAUUGGCGUAAUGGUAACGCGUUUCCCUCCUAAGGAGACGAUUGCGGGUUCGAGUCCCGUAUGGAUCG [G1A G6A C27U A43C C46U C66U A70U] | -0.318 |
| AUUCCAUUGGCGUAAUGGUAACGCGUUUCCCUCCUAAGGAGACGAUUGCGGGUUCGAGUCCCGUAUGGAGCG [G1A G6A C27U A43C C46U C66U A70G] | -0.27 |
| AUUCCAUUGGCGUAAUGGUAACGCGUUUCCCUCCUAAGGAGACGACUGCGGGUUCGAGUCCCGUAUGGAGUG [G1A G6A C27U A43C C66U A70G C71U] | -0.323 |
| AUUCCAUUGGCGUAAUGGUAACGCGUUUCCCUCCUAAGGAGAAGAUUGCGGGUUCGAGUCCCGUACGGAUUG [G1A G6A C27U C46U A70U C71U] | -0.258 |
| AUUCCAUUGGCGUAAUGGUAACGCGUUUCCCUCCUAAGGAGACGAUUGCGGGUUCGAGUCCCGUAAGGAUUG [G1A G6A C27U A43C C46U C66A A70U C71U] | -0.209 |
| AUUCCAUUGGCGUAAUGGUAACGCGUUUCCCUCCUAAGGAGACGAUUGCGGGUUCGAGUCCCGUAAGGAUCG [G1A G6A C27U A43C C46U C66A A70U] | -0.192 |
| AUUCCAUUGGCGUAAUGGUAACGCGUUUCCCUCCUAAGGAGAAGACUGCGGGUUCGAGUCCCGUAAGGAUUG [G1A G6A C27U C66A A70U C71U] | -0.292 |
| AUUCCAUUGGCGUAAUGGUAACGCGUUUCCCUCCUAAGGAGAAGACUGCGGGUUCGAGUCCCGUAAGGGGUG [G1A G6A C27U C66A A69G A70G C71U] | -0.392 |
| AUUCCAUUGGCGUAAUGGUAACGCGUUUCCCUCCUAAGGAGAAGAUUGCGGGUUCGAGUCCCGUAAGGAUUG [G1A G6A C27U C46U C66A A70U C71U] | -0.228 |
| AUUCCAUUGGCGUAAUGGUAACGCGUUUCCCUCCUAAGGAGAAGAUUGCGGGUUCGAGUCCCGUACGGAACG [G1A G6A C27U C46U] | -0.143 |
| AUUCCAUUGGCGUAAUGGUAACGCGUUUCCCUCCUAAGGAGACGACUGCGGGUUCGAGUCCCGUACGGAAUG [G1A G6A C27U A43C C71U] | -0.213 |
| AUUCCAUUGGCGUAAUGGUAACGCGUUUCCCUCCUAAGGAGAAGAUUGCGGGUUCGAGUCCCGUAAGGAGUG [G1A G6A C27U C46U C66A A70G C71U] | -0.269 |
| AUUCCAUUGGCGUAAUGGUAACGCGUUUCCCUCCUAAGGAGAAGACUGCGGGUUCGAGUCCCGUACGGAUUG [G1A G6A C27U A70U C71U] | -0.23 |
| AUUCCAUUGGCGUAAUGGUAACGCGUUUCCCUCCUAAGGAGAAGAUUGCGGGUUCGAGUCCCGUACGGAGUG [G1A G6A C27U C46U A70G C71U] | -0.366 |
| AUUCCAUUGGCGUAAUGGUAACGCGUUUCCCUCCUAAGGAGACGACUGCGGGUUCGAGUCCCGUAUGGAUUG [G1A G6A C27U A43C C66U A70U C71U] | -0.381 |

| Variant | yeast fitness (ln) |
| --- | --- |
| AUUCCAUUGGCGUAAUGGUAACGCGUUUCCCUCCUAAGGAGACGAUUGCGGGUUCGAGUCCCGUACGGAUCG [G1A G6A C27U A43C C46U A70U] | -0.201 |
| AUUCCAUUGGCGUAAUGGUAACGCGUUUCCCUCCUAAGGAGAAGACUGCGGGUUCGAGUCCCGUACGGAGUG [G1A G6A C27U A70G C71U] | -0.332 |
| AUUCCAUUGGCGUAAUGGUAACGCGUUUCCCUCCUAAGGAGACGAUUGCGGGUUCGAGUCCCGUAUGGGUUG [G1A G6A C27U A43C C46U C66U A69G A70U C71U] | -0.477 |
| AUUCCAUUGGCGUAAUGGUAACGCGUUUCCCUCCUAAGGAGAAGAUUGCGGGUUCGAGUCCCGUAUGGGAUG [G1A G6A C27U C46U C66U A69G C71U] | -0.132 |
| AUUCCAUUGGCGUAAUGGUAACGCGUUUCCCUCCUAAGGAGAAGAUUGCGGGUUCGAGUCCCGUAUGGGGUG [G1A G6A C27U C46U C66U A69G A70G C71U] | -0.698 |
| AUUCCAUUGGCGUAAUGGUAACGCGUUUCCCUCCUAAGGAGAAGAUUGCGGGUUCGAGUCCCGUAUGGAUUG [G1A G6A C27U C46U C66U A70U C71U] | -0.478 |
| AUUCCAUUGGCGUAAUGGUAACGCGUUUCCCUCCUAAGGAGAAGAUUGCGGGUUCGAGUCCCGUAAGGAGCG [G1A G6A C27U C46U C66A A70G] | -0.285 |
| AUUCCAUUGGCGUAAUGGUAACGCGUUUCCCUCCUAAGGAGAAGAUUGCGGGUUCGAGUCCCGUAUGGGUUG [G1A G6A C27U C46U C66U A69G A70U C71U] | -0.436 |
| AUUCCAUUGGCGUAAUGGUAACGCGUUUCCCUCCUAAGGAGACGACUGCGGGUUCGAGUCCCGUAAGGGGUG [G1A G6A C27U A43C C66A A69G A70G C71U] | -0.299 |
| AUUCCAUUGGCGUAAUGGUAACGCGUUUCCCUCCUAAGGAGAAGACUGCGGGUUCGAGUCCCGUAAGGAGUG [G1A G6A C27U C66A A70G C71U] | -0.473 |
| AUUCCAUUGGCGUAAUGGUAACGCGUUUCCCUCCUAAGGAGACGAUUGCGGGUUCGAGUCCCGUAAGGGGUG [G1A G6A C27U A43C C46U C66A A69G A70G C71U] | -0.302 |
| AUUCCAUUGGCGUAAUGGUAACGCGUUUCCCUCCUAAGGAGACGAUUGCGGGUUCGAGUCCCGUAUGGGUCG [G1A G6A C27U A43C C46U C66U A69G A70U] | -0.471 |
| AUUCCAUUGGCGUAAUGGUAACGCGUUUCCCUCCUAAGGAGACGAUUGCGGGUUCGAGUCCCGUAUGGGGCG [G1A G6A C27U A43C C46U C66U A69G A70G] | -0.309 |
| AUUCCAUUGGCGUAAUGGUAACGCGUUUCCCUCCUAAGGAGACGAUUGCGGGUUCGAGUCCCGUAUGGGGUG [G1A G6A C27U A43C C46U C66U A69G A70G C71U] | -0.324 |
| AUUCCAUUGGCGUAAUGGUAACGCGUUUCCCUCCUAAGGAGAAGAUUGCGGGUUCGAGUCCCGUACGGGUUG [G1A G6A C27U C46U A69G A70U C71U] | -0.36 |
| AUUCCAUUGGCGUAAUGGUAACGCGUUUCCCUCCUAAGGAGAAGAUUGCGGGUUCGAGUCCCGUAUGGGGCG [G1A G6A C27U C46U C66U A69G A70G] | -0.338 |
| AUUCCAUUGGCGUAAUGGUAACGCGUUUCCCUCCUAAGGAGAAGAUUGCGGGUUCGAGUCCCGUAUGGGUCG [G1A G6A C27U C46U C66U A69G A70U] | -0.468 |
| AUUCCAUUGGCGUAAUGGUAACGCGUUUCCCUCCUAAGGAGACGACUGCGGGUUCGAGUCCCGUAUGGGGUG [G1A G6A C27U A43C C66U A69G A70G C71U] | -0.487 |
